Active and inactive are the calls of the source. The calls are words filed in the database; no cut-off is given here.
Columns and labels:
Mus musculus [1] = test: Anticonvulsant activity in mouse assessed as protection against maximal electroshock-induced seizures at 300 mg/kg, ip after 0.5 hrs; type: functional, organism-based; design: dose 300 mg/kg
Procedure, shortened: (§1)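 Albino mice of either sex (25-30 g), housed under standard conditions with free access to pellet diet and water. Compounds given at 30, 100 and 300 mg/kg (n = 6). MES and scPTZ seizures were read at 0.5 h and 4 h. The value recorded is the minimum dose protecting half or more of the mice; 300 mg/kg is the maximum dose.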

Mus musculus [2] = test: Anticonvulsant activity in ip dosed mouse assessed as compound concentration causing protection against maximal electroshock-induced seizures in half or more test animals after 4 hrs; type: functional; settings: read-out: MED; procedure, shortened: as §1
Mus musculus [3] = test: Anticonvulsant activity in ip dosed mouse assessed as compound concentration causing protection against subcutaneous pentylenetetrazol-induced seizures in half or more test animals after 4 hrs; type: functional; settings: read-out: MED; procedure, shortened: as §1
Mus musculus [4] = test: Neurotoxicity in mouse assessed as minimal motor impairment at 300 mg/kg, ip after 4 hrs by rotarod test; type: toxicity, organism-based; design: dose 300 mg/kg, route intraperitoneal; settings: in vivo
Procedure, shortened: (§2)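 Albino mice of either sex (25-30 g) received 30, 100 or 300 mg/kg (n = 6). Neurological deficit was assessed on the rotarod at 0.5 h and 4 h. The value recorded is the minimum dose producing neurotoxicity in half or more of the mice; 300 mg/kg is the maximum dose.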

Mus musculus [5] = test: Anticonvulsant activity in mouse assessed as protection against subcutaneous pentylenetetrazol-induced seizures at 300 mg/kg, ip after 0.5 hrs; type: functional, organism-based; design: dose 300 mg/kg; procedure, shortened: as §1
Mus musculus [6] = test: Neurotoxicity in mouse assessed as minimal motor impairment at 300 mg/kg, ip after 0.5 hrs by rotarod test; type: toxicity, organism-based; design: dose 300 mg/kg, route intraperitoneal; settings: in vivo; procedure, shortened: as §2
Mus musculus [7] = test: CNS depressant activity in mouse assessed as immobility time at 100 mg/kg, ip measured 60 mins post dose by porsolt's swimming pool test; type: organism-based; design: dose 100 mg/kg, route intraperitoneal; settings: in vivo, 1 h
Procedure, shortened: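 Behavioral depression was measured by Porsolt's swim test in albino mice of either sex. Immobility time (s) was recorded 24 h before as the control and again 60 min after treatment. Values are mean ± SEM of six mice, compared with Student's t test.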

Mus musculus [8] = test: Anticonvulsant activity in ip dosed mouse assessed as compound concentration causing protection against maximal electroshock-induced seizures in half or more test animals after 0.5 hrs; type: functional; settings: read-out: MED; procedure, shortened: as §1
Mus musculus [9] = test: Neurotoxicity in ip dosed mouse assessed as minimal motor impairment after 0.5 hrs by rotarod test; type: toxicity, organism-based; settings: in vivo; procedure, shortened: as §2
Mus musculus [10] = test: Neurotoxicity in ip dosed mouse assessed as minimal motor impairment after 4 hrs by rotarod test; type: toxicity, organism-based; settings: in vivo; procedure, shortened: as §2
Mus musculus [11] = test: Anticonvulsant activity in mouse assessed as protection against subcutaneous pentylenetetrazol-induced seizures at 300 mg/kg, ip after 4 hrs; type: functional, organism-based; design: dose 300 mg/kg; procedure, shortened: as §1
Mus musculus [12] = test: Hepatotoxicity in mouse assessed as effect on total protein level at 30 mg/kg/day, po dosed for 2 weeks relative to control; type: toxicity, organism-based; design: route oral; settings: in vivo, 336 h
Procedure, shortened: (§3)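 Serum SGOT, SGPT, alkaline phosphatase, total albumin and total protein were measured in treated mice against controls (n = 6). Data were analysed by ANOVA followed by Student's t test.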

Mus musculus [13] = test: Hepatotoxicity in mouse assessed as effect on alkaline phosphatase level at 30 mg/kg/day, po dosed for 2 weeks relative to control; type: toxicity, organism-based; design: route oral; settings: in vivo, 336 h; procedure, shortened: as §3
Mus musculus [14] = test: Hepatotoxicity in mouse assessed as effect on SGOT level at 30 mg/kg, po after 2 weeks relative to control; type: toxicity, organism-based; design: dose 30 mg/kg, route oral; settings: in vivo, 336 h; procedure, shortened: as §3
Mus musculus [15] = test: Hepatotoxicity in mouse assessed as hepatocytes degeneration at 30 mg/kg/day, po dosed for 2 weeks by Harris haematoxylin-eosin staining based […] microscopic analysis relative to control; type: toxicity, organism-based, Hepatocyte; design: route oral; settings: 336 h
Mus musculus [16] = test: Hepatotoxicity in mouse assessed as hepatic inflammation at 30 mg/kg/day, po dosed for 2 weeks by Harris haematoxylin-eosin staining based […] microscopic analysis relative to control; type: toxicity, organism-based; design: route oral; settings: in vivo, 336 h
Mus musculus [17] = test: Anticonvulsant activity in ip mouse assessed as protection against subcutaneous pentylenetetrazol-induced seizures; type: functional
Procedure, shortened: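 This is the Phase II quantitation in albino mice of either sex (25-30 g). […] TD50 came from the rotarod test, read 30 min after dosing. The protective index is TD50/ED50.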

Mus musculus [18] = test: Increase in GABA level in mouse brain at 30 mg/kg, po dosed for 7 days by spectrophotometry relative to control; type: functional
Mus musculus [19] = test: Hepatotoxicity in mouse assessed as effect on SGPT level at 30 mg/kg/day, po dosed for 2 weeks relative to control; type: toxicity, organism-based; design: route oral; settings: in vivo, 336 h; procedure, shortened: as §3
Mus musculus [20] = test: Neuroprotective activity in acrylamide-intoxicated mouse assessed as reduction in brain LDH level at 50 mg/kg, ip dosed 3 days/week for 3 weeks administered 10 mins before acrylamide challenge by spectrophotometry; type: functional, organism-based; design: dose 50 mg/kg
Procedure, shortened: (§4)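 Mice were given acrylamide to induce brain degeneration, with compound administered 10 min before the acrylamide. Brain MDA (lipid peroxidation) and LDH activity were measured against controls. Values are mean ± SEM of six animals, compared with Student's t test.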

Mus musculus [21] = test: Hepatotoxicity in mouse assessed as effect on total albumin level at 30 mg/kg/day, po dosed for 2 weeks relative to control; type: toxicity, organism-based; design: route oral; settings: in vivo, 336 h; procedure, shortened: as §3
Mus musculus [22] = test: Neuroprotective activity in acrylamide-intoxicated mouse assessed as reduction in brain malonaldehyde level at 50 mg/kg, ip dosed 3 days/week for 3 weeks administered 10 mins before acrylamide challenge by TBARS detection assay; type: functional, organism-based; design: dose 50 mg/kg; procedure, shortened: as §4
Mus musculus [23] = organism: Mus musculus; test: Protective index, ratio of TD50 for mouse to ED50 for anticonvulsant activity in mouse by maximal electroshock-seizure test; type: functional
[24] = Neurotoxicity in ip dosed mouse after 30 mins by rotarod test; type: toxicity, organism-based; settings: in vivo
Mus musculus [25] = test: Protective index, ratio of TD50 for mouse to ED50 for anticonvulsant activity in mouse by subcutaneous pentylenetetrazol-induced seizure test; type: functional
Mus musculus [26] = test: Hepatotoxicity in mouse assessed as liver necrosis at 30 mg/kg/day, po dosed for 2 weeks by Harris haematoxylin-eosin staining based […] microscopic analysis relative to control; type: toxicity, organism-based; design: route oral; settings: in vivo, 336 h
Mus musculus [27] = test: Anticonvulsant activity in ip dosed mouse assessed as compound concentration causing protection against subcutaneous pentylenetetrazol-induced seizures in half or more test animals after 0.5 hrs; type: functional; settings: read-out: MED; procedure, shortened: as §1
Mus musculus [28] = test: Anticonvulsant activity in ip dosed mouse assessed as protection against maximal electroshock-induced seizures; type: functional
Mus musculus [29] = test: Hepatotoxicity in mouse assessed as morphological changes in hepatic parenchyma at 30 mg/kg/day, po dosed for 2 weeks by Harris haematoxylin-eosin staining based […] microscopic analysis relative to control; type: toxicity, organism-based; design: route oral; settings: in vivo, 336 h
Mus musculus [30] = test: Anticonvulsant activity in mouse assessed as protection against maximal electroshock-induced seizures at 300 mg/kg, ip after 4 hrs; type: functional, organism-based; design: dose 300 mg/kg; procedure, shortened: as §1

Compound | Activity (Mus musculus [1]) | minimal effective dose (Mus musculus [2]) [mg/kg] | minimal effective dose (Mus musculus [3]) [mg/kg] | Activity (Mus musculus [4]) | Activity (Mus musculus [5]) | Activity (Mus musculus [6]) | Time (Mus musculus [7]) [s] | minimal effective dose (Mus musculus [8]) [mg/kg] | MTC (Mus musculus [9]) [mg/kg] | MTC (Mus musculus [10]) [mg/kg] | Activity (Mus musculus [11]) | minimal effective dose (Mus musculus [27]) [mg/kg] | other results
CC(=O)c1ccc2nc(NC(=O)CCC(=O)c3ccccc3)sc2c1 | inactive | 100 | 300 | Non-toxic | inactive | Non-toxic | 168.3 |  |  |  |  |  | 
O=C(Nc1nc2cc(Cl)c(F)cc2s1)c1ccccc1C(=O)c1ccccc1 |  | 300 |  |  | inactive |  | 158.1 | 300 | 300 | 300 | inactive |  | 
COc1ccc2nc(NC(=O)CCC(=O)c3ccccc3)sc2c1 |  | 30 | 100 | Non-toxic |  | Non-toxic | 135.6 | 30 |  |  |  | 100 | Activity (Mus musculus [12]): Non-toxic; Activity (Mus musculus [13]): Non-toxic; Activity (Mus musculus [14]): Non-toxic; Activity (Mus musculus [15]): Non-toxic; Activity (Mus musculus [16]): Non-toxic; ED50 (Mus musculus [17]): 85.2 mg/kg; fold change (FC) (Mus musculus [18]): 1.8; Activity (Mus musculus [19]): Non-toxic; Activity (Mus musculus [20]): Active; Activity (Mus musculus [21]): Non-toxic; Activity (Mus musculus [22]): Active; Ratio TD50/ED50 (Mus musculus [23]): 8.4; TD50 at 0.5 h [24]: 348 mg/kg; Ratio TD50/ED50 (Mus musculus [25]): 4; Activity (Mus musculus [26]): Non-toxic; ED50 (Mus musculus [28]): 41 mg/kg; Activity (Mus musculus [29]): Non-toxic
NC(=O)N1c2ccccc2C=Cc2ccccc21 [CARBAMAZEPINE] |  | 100 | 300 |  |  |  | 179.5 | 30 | 100 | 300 |  | 100 | ED50 (Mus musculus [17]): > 100 mg/kg; ED50 (Mus musculus [28]): 8.8 mg/kg
O=C1NC(=O)C(c2ccccc2)(c2ccccc2)N1 [PHENYTOIN] |  | 30 |  |  | inactive |  |  | 30 | 100 | 100 | inactive |  | ED50 (Mus musculus [17]): > 300 mg/kg
Cc1ccc2nc(NC(=O)CCC(=O)c3ccccc3)sc2c1 |  | 100 | 300 | Non-toxic |  | Non-toxic | 130 | 100 |  |  |  | 300 | Activity (Mus musculus [12]): Toxic; Activity (Mus musculus [13]): Non-toxic; Activity (Mus musculus [14]): Non-toxic; Activity (Mus musculus [19]): Non-toxic; Activity (Mus musculus [20]): Active; Activity (Mus musculus [21]): Non-toxic; Activity (Mus musculus [22]): Active
O=C(Nc1nc2ccc(Cl)cc2s1)c1ccccc1C(=O)c1ccccc1 | inactive | 100 | 300 | Non-toxic | inactive | Non-toxic | 157 |  |  |  |  |  | 
O=C(CCC(=O)c1ccccc1)Nc1nc2cc(Cl)c(F)cc2s1 |  | 300 |  | Non-toxic | inactive | Non-toxic | 146.6 | 300 |  |  | inactive |  | 
O=C(CCC(=O)c1ccccc1)Nc1nc2ccc([N+](=O)[O-])cc2s1 |  |  |  |  | inactive | Non-toxic | 166.1 | 300 |  | 300 | inactive |  | Activity (Mus musculus [30]): inactive
O=C(Nc1nc2ccc(Br)cc2s1)c1ccccc1C(=O)c1ccccc1 |  |  |  |  | inactive |  | 179.1 | 300 | 300 | 300 | inactive |  | Activity (Mus musculus [30]): inactive
O=C(CCC(=O)c1ccccc1)Nc1nc2ccc(F)cc2s1 | inactive | 300 |  | Non-toxic | inactive | Non-toxic | 160 |  |  |  | inactive |  | 
Cc1ccc2nc(NC(=O)c3ccccc3C(=O)c3ccccc3)sc2c1 |  |  |  | Non-toxic |  | Non-toxic | 180 | 300 |  |  | inactive | 300 | Activity (Mus musculus [30]): inactive
O=C(Nc1nc2ccc(F)cc2s1)c1ccccc1C(=O)c1ccccc1 | inactive | 100 | 300 |  | inactive |  | 147.3 |  | 300 | 300 |  |  | 
O=C(CCC(=O)c1ccccc1)Nc1nc2ccc(Cl)cc2s1 |  | 300 | 300 | Non-toxic |  | Non-toxic | 134.5 | 300 |  |  |  | 300 | Activity (Mus musculus [12]): Non-toxic; Activity (Mus musculus [13]): Non-toxic; Activity (Mus musculus [14]): Non-toxic; Activity (Mus musculus [19]): Non-toxic; Activity (Mus musculus [20]): Active; Activity (Mus musculus [21]): Non-toxic; Activity (Mus musculus [22]): Active
O=C(CCC(=O)c1ccccc1)Nc1nc2ccc(Br)cc2s1 | inactive | 300 |  |  | inactive | Non-toxic | 162 |  |  | 300 | inactive |  | 
CCCC(CCC)C(=O)[O-].[Na+] [VALPROATE SODIUM] |  |  |  |  |  |  |  |  |  |  |  |  | ED50 (Mus musculus [17]): 149 mg/kg
O=C(Nc1nc2ccc([N+](=O)[O-])cc2s1)c1ccccc1C(=O)c1ccccc1 |  |  |  |  | inactive |  | 154.3 | 300 | 300 | 300 | inactive |  | Activity (Mus musculus [30]): inactive
CC(=O)c1ccc2nc(NC(=O)c3ccccc3C(=O)c3ccccc3)sc2c1 | inactive | 300 | 300 | Non-toxic | inactive | Non-toxic | 172.3 |  |  |  |  |  | 
COc1ccc2nc(NC(=O)c3ccccc3C(=O)c3ccccc3)sc2c1 | inactive | 100 | 300 | Non-toxic |  | Non-toxic | 177 |  |  |  |  | 300 | 

Reference: ChEMBL document CHEMBL2150955, “Design, synthesis and evaluation of N-(substituted benzothiazol-2-yl)amides as anticonvulsant and neuroprotective” (Eur J Med Chem, 2012)
